Where a name gives a salt, the structure may show the parent alone. Blank lines part the entries; values can stand above or below the molecule they belong to.
Key:
[1] = Reactivity with GSH monitored by 1H NMR; settings: 37°C, 1.5–2 equiv GSH, pH 7.4, compared to oridonin
[2] = microsomes
[3] = system: MCF-7 and MDA-MB-231 cells; assay: MTT growth inhibition screen in two breast cancer cell lines; assay type: cell-based, human; settings: MCF-7 and MDA-MB-231, MTT
How it was run: (§1)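 MTT proliferation assay: cells seeded at 1 × 10^4 per well and treated with DMSO or test compound at 0.1, 0.33, 1.0, 3.3 and 10 μM for 72 h. MTT reagent added, then OD 560 nm read after 1 h at 37°C. Quadruplicate wells per concentration.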

[4] = system: SK-BR3 cells; assay: MTT cell proliferation assay; assay type: cell-based, human
How it was run: as §1

[5] = system: MCF-7 cells; assay: Colony-formation assay; assay type: cell-based, human; settings: MCF-7, low micromolar concentrations, 2 weeks
[6] = system: MDA-MB-231 cells; assay: Colony-formation assay; assay type: cell-based, human; settings: MDA-MB-231, low micromolar concentrations, 2 weeks
[7] = system: MCF-10A cells; assay: Growth inhibition on normal mammary epithelial cells; assay type: cell-based, human; settings: 48 h
How it was run: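 Normal mammary epithelial MCF-10A cells treated for 48 h with varying concentrations of test compound or the parent natural product. Mean ± SD of three independent experiments. Student t-test against the parent natural product at the same concentration.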

[8] = system: NF-κB (p65); assay: Western-blot analysis of apoptosis biomarkers; assay type: cell-based, human; settings: MDA-MB-231, 48 h, dose-dependent
How it was run: (§2)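 MDA-MB-231 cells given DMSO or test compound at several concentrations for 48 h, then lysed. Protein measured by Bradford (BSA standard); 40 μg resolved by SDS-PAGE and transferred to NC membrane. Blocked in 5% nonfat milk, then primaries overnight: Bcl-2 1:200, cleaved PARP 1:500, NF-κB 1:1000, Bax 1:1000, β-actin 1:2000. Secondary antibody applied; bands detected by ECL.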

[9] = system: MDA-MB-468 cells; assay: Colony-formation assay; assay type: cell-based, human; settings: MDA-MB-468, low micromolar concentrations, 2 weeks
[10] = system: MDA-MB-231 xenograft tumors; assay: MDA-MB-231 orthotopic xenograft tumor growth in nude mice; assay type: in vivo; settings: intraperitoneal; for inhibitory effect on tumor growth compared to vehicle: daily
How it was run: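 Female nude mice aged 6–8 weeks, kept in a barrier unit on a 12 h light–dark cycle. Freshly harvested MDA-MB-231 cells (1.0 × 106 in 100 μL PBS) injected into the no. 3 mammary fat pad, then mice randomized into 4 groups. Once tumours reached 80–100 mm3, daily ip test compound (10 or 15 mg/kg), parent natural product or vehicle, all dissolved in DMSO. Tumour volume (V = 0.5 × L × W2) and body weight measured daily; mean ± SEM.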

[11] = system: MCF-7 cells; assay: MTT cell proliferation assay; assay type: cell-based, human
How it was run: as §1

[12] = system: MDA-MB-231 cells; assay: MTT cell proliferation assay; assay type: cell-based, human
How it was run: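 MDA-MB-231 cells seeded at 1 × 10^4 per well, then exposed to DMSO vehicle or test compound at 0.1, 0.33, 1.0, 3.3 and 10 μM for 72 h. Proliferation read by MTT reagent, with OD at 560 nm after 1 h at 37°C. Quadruplicate wells per concentration. Mean ± SD of at least three independent experiments; one-way ANOVA across groups.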

[13] = system: Bcl-2 to Bax ratio; assay: Western-blot analysis of apoptosis biomarkers; assay type: cell-based, human; settings: MDA-MB-231, 48 h
How it was run: as §2

[14] = system: MDA-MB-468 cells; assay: MTT cell proliferation assay; assay type: cell-based, human
How it was run: as §1

[15] = system: cleaved PARP; assay: Western-blot analysis of apoptosis biomarkers; assay type: cell-based, human; settings: MDA-MB-231, 48 h, dose-dependent
How it was run: as §2

[16] = system: SK-BR3 cells; assay: Colony-formation assay; assay type: cell-based, human; settings: SK-BR3, low micromolar concentrations, 2 weeks
[17] = system: MDA-MB-231 cells; assay: Cellular apoptosis assay; assay type: cell-based, human; settings: 48 h
How it was run: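 MDA-MB-231 cells, 2.5 × 10^5 per well, exposed to DMSO vehicle or test compound (1, 5, 10, 15 or 20 μM) for 48 h. Adherent and floating cells pooled and washed in PBS, then resuspended in PBS with 1% BSA plus Annexin V and dead-cell reagent for 20 min at room temperature. Read immediately on a cell analyzer; mean ± SD, ≥3 independent experiments.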

[18] = 2 equiv of GSH at pH 7.4; cited from earlier work
[19] = system: t(8;21) leukemia; settings: 7.5 and 15 mg/kg; cited from earlier work
[20] = relatively long time (hours); cited from earlier work

Reactivity / stability of covalent warhead toward GSH (in words) [1]: may enhance the enone’s reactivity
SMILES: C=C1C(=O)[C@]23[C@H](OC(=O)[C@H](C)N)[C@H]1CC[C@H]2[C@@]12CO[C@@]3(O)[C@@H](O)[C@@H]1C(C)(C)CC[C@@H]2O.O=C(O)C(F)(F)F [Compound 14]

SMILES: C=C1C(=O)[C@@]23[C@@H]4OC(C)(C)O[C@@]25OC[C@@]2([C@H]([C@@H]5O)C(C)(C)CC[C@@H]2O)[C@@H]3CC[C@@H]14 [Compound 20]
Reactivity / stability of covalent warhead toward GSH (in words) [1]: slightly weakens the reactivity of the enone

SMILES: CC1(C)O[C@@H]2[C@H]3CC[C@H]4[C@@]56CO[C@@](O1)([C@@H](O)[C@@H]5C(C)(C)CC[C@@H]6O)[C@@]24C(=O)C31CN1 (stereo partly drawn) [Compound 25, (2R,3′S,3a′R,3a1′R,6a′R,7′S,11′S,11a′S)-7′,11′-Dihydroxy-5′,5′,8′,8′-tetramethyldecahydro-2′H-spiro[aziridine-2,15′-[6a,11a]-(epoxymethano)[3,3a1]ethanophenanthro[1,10-de][1,3]dioxin]-14’-one]
microsomal stability compared to oridonin [2]: higher microsomal and plasma stability

SMILES: C=CCNc1nc2c(s1)CC(C)(C)[C@H]1[C@H](O)[C@]3(O)OC[C@@]21[C@@H]1CC[C@@H]2[C@@H](O)[C@@]13C(=O)C21CN1C(=O)OCC1c2ccccc2-c2ccccc21 (stereo partly drawn) [Compound 42]
antiproliferative activity (in words) [3]: moderate activities

SMILES: C=CCNc1nc2c(s1)CC(C)(C)[C@H]1[C@H](O)[C@]3(O)OC[C@@]21[C@@H]1CC[C@@H]2[C@@H](O)[C@@]13C(=O)C21CN1 (stereo partly drawn) [Compound 43]
antiproliferative activity (in words) [3]: moderate activities

SMILES: C=CC(=O)N1CC12C(=O)[C@@]13[C@@H]4OC(C)(C)O[C@@]15OC[C@@]1([C@H]([C@@H]5O)C(C)(C)CC[C@@H]1O)[C@@H]3CC[C@H]42 (stereo partly drawn) [Compound 44]
suppression of proliferation (dose-dependent) [4]: suppressed the proliferation
inhibition of colony formation [5]: significantly inhibit the colony formation
inhibition of colony formation [6]: significantly inhibit the colony formation
growth-inhibitory activity against MCF-10A in comparison to oridonin ([7]; 0–10 μM): comparable
growth-inhibitory activity against MCF-10A in comparison to oridonin ([7]; 15~100 μM): significantly lower
NF-κB (p65) protein expression [8]: down-regulation
inhibition of colony formation [9]: significantly inhibit the colony formation
antitumor efficacy, 44 versus oridonin ([10]; 10 mg/kg): comparable efficacy
inhibitory effect on tumor growth compared to vehicle ([10]; 10 mg/kg): significant inhibitory effect
inhibitory effect on tumor growth compared to vehicle ([10]; 15 mg/kg): significant inhibitory effect
inhibitory effect on tumor growth compared to the oridonin group ([10]; 15 mg/kg, one-way ANOVA p = 0.0023): better inhibitory effect
suppression of proliferation (dose-dependent) [11]: suppressed the proliferation
suppression of proliferation (dose-dependent) [12]: suppressed the proliferation
ratio of Bcl-2 to Bax [13]: reduced
suppression of proliferation (dose-dependent) [14]: suppressed the proliferation
cleaved PARP expression [15]: up-regulation
inhibition of colony formation [16]: significantly inhibit the colony formation
apoptotic cells (early and late apoptosis together) ([17]; 10 μM): 18.2%
apoptotic cells (early and late apoptosis together) ([17]; 15 μM): 26.8%
apoptotic cells (early and late apoptosis together) ([17]; 20 μM): 47.6%

SMILES: CCC(=O)N1CC12C(=O)[C@@]13[C@@H]4OC(C)(C)O[C@@]15OC[C@@]1([C@H]([C@@H]5O)C(C)(C)CC[C@@H]1O)[C@@H]3CC[C@H]42 (stereo partly drawn) [Compound 45]
antiproliferative activity (in words) [3]: complete loss of activity

SMILES: COC(=O)/C=C/C(=O)OC [dimethyl fumarate]
half-life with GSH [18]: 50 to 60 min

SMILES: C=C1C(=O)[C@]23[C@H](O)[C@H]1CC[C@H]2[C@@]12CO[C@]3(O)[C@@H](O)[C@@H]1C(C)(C)CC[C@@H]2O [oridonin]
antitumor efficacy, 44 versus oridonin ([10]; 10 mg/kg): comparable efficacy
inhibition of tumor growth [19]: Inhibition of tumor growth in t(8;21) leukemia murine model (7.5 and 15 mg/kg)
stability in strong acidic or basic media [20]: not stable

Source: article PMC6388690 (Journal of medicinal chemistry, 2018)
